The RNAGym collection of RNA variant scans (doi:10.1126/science.aae0568)
Variants at the floor of the assay were thinned out.

B1: tRNA (parent)
chain: GUUCCGUUGGCGUAAUGGUAACGCGUCUCCCUCCUAAGGAGAAGACUGCGGGUUCGAGUCCCGUACGGAACG

Variants of: B1
Assay: yeast fitness relative to wild type (ratio to wild type); higher = fitter; tRNA-Arg(CCU), competitive growth, 37 C, YPD
Outline: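 Amplicons of the tRNA-Arg(CCU) gene were sequenced, 100-nucleotide paired-end, from the start population and from each end population of a pooled yeast competition. The competition, in six parallel replicates, lasted 24 hours in YPD at 37°C. Fitness relative to wild type was calculated from changes in genotype frequencies. Genotypes had to have ≥ 100 starting reads, and estimates < 0.5 were set to 0.5.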
GUUCCGUUGGCGGAAUGGUAACCCGUCUCCCUCCUAAGGAGACGACUGCGGGUUCGAGUCCCGUACGGAACG showed a yeast fitness of 0.584. For GUUCCGUUGGCGGAAUGGUAAUGCGUCCCCAUCCUAAGGAGAAGACUGCGGGUUCGAGUCCCGUACGGAACG, the yeast fitness was no more than 0.5. GUUCCGUUGGCGGAAUGGUAACGCGUCUCCCUCCUAAGGAGAAGACUGCGGGUUCGAGUCCGGUACGGAACG showed a yeast fitness of 0.726. Work on GUUCCGUUGGCGGAAUGGUAACGCGUCUCCCUCCUAAGGAGAAGACUGCGGGUUCGAGUCCUGUACGGAACG yielded a yeast fitness of 0.92. For GUUCCGUUGGCGGAAUGGUAACGCGUCUCCCUCCUAAGGAGAAGACUGCGGGUUCGAGUCCCGUACGGAUCG, the yeast fitness was 1.11. For GUUCCGUUGGCGGAAUGGUAACGCGUCUCCCUCCUAAGGAGAAGACUGCGGGUUCGAGUCCCGUACGGAGCG, the yeast fitness was 0.831. With GUUCCGUUGGCGGAAUGGUAACGCGUCUCCCUCCUAAGGAGAAGACUGCGGGUUCGAGUCCCGUACGGACCG the yeast fitness was 0.843. For GUUCCGUUGGCGGAAUGGUAACGCGUCUCCCUCCUAAGGAGAAGACUGCGGGUUGGAGUACCGUACGGAACG, the yeast fitness was no more than 0.5. With GUUCCGUUGGCGGAAUGGUAACGCGUCUCCCUCCUAAGGAGAAGACUGCGGGUUCGAGUCCCGUACGGCACG the yeast fitness was 0.951. For GUUCCGUUGGCGGAAUGGUAAUGCGUCUCCCUCCUAAGGAGAAGACUGCGGGUUCGAGUCCCGUACGGACCG, the yeast fitness was 0.748. Work on GUUCCGUUGGCGGAAUGGUAAUGCGUCUCCCUCCUAAGGAGAAGACUGCGGGUUCGAGUCCCGUACGGAUCG yielded a yeast fitness of 0.751. Work on GUUCCGUUGGCGGAAUGGUAACGCGUCUCCCUCCUAAGGAGAAGAUUGCGGGUUCGAGUCCCGUACGGAACG yielded a yeast fitness of 0.895. In the case of GUUCCGUUGGCGGAAUGAUAACGCGUCUCCCUCCUAAGCAGAAGACUGCGGGUUCGAGUCCCGUACGGUACG, the yeast fitness is reported as no more than 0.5. GUUCCGUUGGCGGGAUAGUAACGCGUCUCCCUCCUAAGCAGAAGACUGCGGGUUCGAGUCCCGUACGGAACG gave a yeast fitness of 0.758. GUUCCGUUGGCGGAAUGGUAACGCGUCUCCCUCCUAAGGAGAAGACUGUGGGUUCGAGUCCCGUACGGAACG showed a yeast fitness of 0.693. Work on GUUCCGUUGGCGGAAUGGUAACGCGUCUCGCUCCUAAGGGGAAGACUGCGGGUUCGAGUCCCGUACGGAACG yielded a yeast fitness of no more than 0.5. In the case of GUUCCGUUGGCGGAAUGGUAACGCGUCUCCCUCCUAAGGAGAAGACUGAGGCUUCGAGUCCCGUACGGAACG, the yeast fitness is reported as no more than 0.5. GUUCCGUUGGCGGAAUGGUAACGCGUCUCCCUGCUAAGGGGAAGACUGCGGGUUCGAGUACCGUACGGAACG showed a yeast fitness of no more than 0.5. For GUUCCGUUGGCGGAAUGGUAACGCGUCUCCCUCCUAAGGAGAAGUCUGCGGGUUCGAGUCCCGUACGGACCG, the yeast fitness was 0.649. Work on GUUCCGUUGGCGGAAUGGUAACGGGUCUCCCUCCUAAGGAGAAGACUGCGGGUUCGAGUCCCGUACGGAACG yielded a yeast fitness of 0.539. Variant GUUCCGUUGGCGGAAUGGUAACGAGUCUCCCUCCUAAGGAGAAGACUGCGGGUUCGAGUCCCGUACGGAACG has a yeast fitness of 0.602. In the case of GUUCCGUUGGCGGAAUGGUAACGCGUCUCACUCCUAAGGAGAAGACUGCGGGUUCGAGUCCCGUUCGGCACG, the yeast fitness is reported as no more than 0.5. Work on GUUCCGUUGGCGGCAUGGUAACGCGUCUCCCUCCUAAGGCGUAGACUGCGGGUUCGAGUCCCGUACGGAACG yielded a yeast fitness of no more than 0.5. In the case of GUUCCGUUGGCGCAAUGGUAACGCGUCUCCCUCCUAAGGAGAAGACUGCGGGUUCGAGUCCCGCACGGAACG, the yeast fitness is reported as 1.04. Variant GUUCCGUUGGCGGAAUGGUCACGCGUCUCCCUCCUAAGGAGAAGACUGCGGGUUUGAGUCCCGUACGGUACG has a yeast fitness of 0.565. For GUUCCGUUGGCGGAAUGGUAACGCGUCUUCCUUCUAAGGAGAAGACUGCGGGUUCGAGUCCCGUACAGAACG, the yeast fitness was no more than 0.5. GUUCCGUUGGCGGAAUGGUAACGCGUCUUCCUCCUAAGGAGAAGACUGCGGGUUCGAGUCCCGUACGCAACG gave a yeast fitness of no more than 0.5. For GUUCCGUUGGCGGAAUGGUAACGAGUCUCCCUCCUAAGGAGAAGGCUGCGGGUUCGAGUCCCGUACGGAACG, the yeast fitness was no more than 0.5. Variant GUUCCGUUGGCGGAAUGGUAACGCGUCUCCCUGCUAAGGAGAAGACUGCGGGUUCGAGUCCCGUACGGAACG has a yeast fitness of 0.51. GUUCCGUUGGCGGAAUGGUAACGCGUCUCCCUUCUAAGGAGAAGACUGCGGGUUCGAGUCCCGUACGGAACG showed a yeast fitness of 0.671. GUUCCGUUGGCGGAAUGGUUACGCGUCUCCCUCCUAAGGAGAAGACUGCGGGUUCGAGACCCGUACGGAACG gave a yeast fitness of no more than 0.5. Variant GUUCCGUUGGCGGAAUGGUAACGCAUCUCCCUCCUAAGGAGAAGACUGCGGGUUCGAGUCCCGUACGGAACG has a yeast fitness of 0.973. GUUCCGUUGGCGGAAUGGUAACGCGUCUCCCUCCUAAGGAGUAAACUGAGGGUUCGAGUCCCGUACGGAACG showed a yeast fitness of 0.602. With GUUCCGUUGGCGGAAUGGUAACGCGUCUUCUUCCAAAGGAGAAGACUGCGGGUUCGCGUCCCGUACGGAACG the yeast fitness was no more than 0.5. With GUUCCGUUGGCGGAAUGGUAACGCGUAACCCUUCUAAGGAGAAGACUGCGGGUUCGAGUCCCGUACGGAACG the yeast fitness was no more than 0.5. GUUCCGUUGGCGGAAUGGUAACGAGUCUCCCUCCUAAGGAGAAGGCUGCGGGUUGGAGUCCCGUACGGAACG showed a yeast fitness of 0.622. GUUCCGUUGGCGGAAUGGUAACGCGUCUUCCUCCUAAGGAGAAGACUGCGGGUUCGAGUCCCGUACGGAACG gave a yeast fitness of 0.769. In the case of GUUCCGUUGGCGGAAUGGUAACGCGUCUACCUCCUAAGGAGAAGACUGCGGGUUCGAGUCCCGUACGGAACG, the yeast fitness is reported as 0.571. GUUCCGUUGGCGGAAUGGUGACGCGUCACCCUCCUAAGGAGAAGACUGCGGGUUCGAGUCCCGUACGGAUCG showed a yeast fitness of 0.873. GUUCCGUUGGCGGCAUGGUAACGCGUCUCCCUCCUAAGCAAAAGACUGCGGGUUCGAGUGUGGUUCGGAACG showed a yeast fitness of no more than 0.5. Work on GUUCCGUUGGCGGAAUGGUGAGGCGUCUCCCUCCUAAGGAGAAGACUGCGGGUUCGAGUCCCGUACGGAACG yielded a yeast fitness of 0.581. For GUUCCGUUGGCGGAAUGGUAACGCGUGUCCCUCCUAAGGAGAAGACUGCGGGUUCGAGUCCCGUACGGAACG, the yeast fitness was 0.537. GUUCCGUUGGCGGAAUGGUAACGCAUCUCCCUCCUAAGGAGAAGACUGCGGGUUCGAGUCCCGUACGGUACG showed a yeast fitness of 0.798. Variant GUUCCGUUGGCGGAAUGGUAACGCGUCUCCCUCCUAAGGAGAAGACUGAGGGUUUGAGUUUCGUACGGAACG has a yeast fitness of no more than 0.5. For GUUCCGUUGGCGGAAUGGUAAUGCGUCUCCCUCCUAAGGAGAAAACUGCGGGUUCGAGUCCCGUACGGAACG, the yeast fitness was 0.641. For GUUCCGUUGGCGGAAUGGUAACGCGUCUCCAUCCUAAGGAGAAGACUGCGGGUUCGUGUCCCGUACGGAACG, the yeast fitness was no more than 0.5. With GUUCCGUUGGCGGAAUGGUAACGCGUCUCCCUCCUAACGAGAAGACUGCGGGUUCGAGUCCCGUACGGAACG the yeast fitness was 0.757. Work on GUUCCGUUGGCGGAAUGGUAACGCGUCUUCCUUCUAAGGAGAAGACUGCGGGUUCGAGUCCCGUACGGAACG yielded a yeast fitness of 0.57. Variant GUUCCGUUGGCGGAAUGGUAUAGCAUCUCCCUCCUAAGGAGAAGACUGCGGUUUCGAGUCCCGUACGGAACG has a yeast fitness of no more than 0.5. Work on GUUCCGUUGGCGGAAUGGUAAGGCGUCUCUCUCCUGAGGUGAAGACUGCGGGUGCGAGUCCCGUACGGAACG yielded a yeast fitness of no more than 0.5. Variant GUUCCGUUGGCGGAAUGGUAACGCGUCUCCCUCCUGAGGAGAAGACUGCGGGUUCGAGUCCCGUACGGAACG has a yeast fitness of 0.913. For GUUCCGUUGGCGGAAUGGUAACGCGUCUCCCUCCUCAGGAGAAGACUGCGGGUUCGAGUCCCGUACGGAACG, the yeast fitness was 0.52. GUUCCGUUGGCGGAAUGGUAACGCGUCUCCCUCCUAAGGAGAAGAUUGCGGGAUCGAGUCCCGUACGGAACG gave a yeast fitness of no more than 0.5. Work on GUUCCGUUGGCGGUAAUGUAACGCGUCUCCCUCCUAAGGAGAAGACUGCGGGUUCGAGUCCCGUACCGAACG yielded a yeast fitness of no more than 0.5. GUUCCGUUGGCGGAAUGGUAACGCGUCUCCCUCCUAAGGAGAAGACUGGCGGUUCGAGUGCAGUACGGAACG showed a yeast fitness of no more than 0.5. GUUCCGUUGGCGGAAUGGUAUCGCGUCUCCCUCCUAAGGAGAAGACUGCGGGUUCGAGUCCCGUACGGAACG gave a yeast fitness of 1.09. Work on GUUCCGUUGGCGGAAUGGUAACGCGUCUCCCUCCUAAGGAGAAGACUGCGGGUUCGAGUCCCGUAUGGAACG yielded a yeast fitness of 0.818. In the case of GUUCCGUUGGCGGAAUGGUAACGCGUCUCCCUCCUAAGGAGAAGACUGUGGGUUCGAGCCCCGUACGGAACG, the yeast fitness is reported as no more than 0.5. Variant GUUCCGUUGGCGGAAUGGUAACGCGUCUCCUUCCAAAGGAGAAGACUGCGAGUUCGAGUCCCGUACGGUGCG has a yeast fitness of no more than 0.5. GUUCCGUUGGCGGAAUGGUAAUGCGUCUCCAUCCUAAGGAGAAGACUGCGGGUUCGAGUCCUGUCCGGAACG showed a yeast fitness of no more than 0.5. In the case of GUUCCGUUGGCGGAAUGGUAACGUGUCUCCCUCAUAAGGAGAAGACUGUGGGUUCGAGUCCCAUACGGAACG, the yeast fitness is reported as 0.554. GUUCCGUUGGCGGAAUGGUAACGUGUCACCCUCCUAAGGAGGAGACUGCGGGUUCGAGUCCCGUACGGAACG showed a yeast fitness of no more than 0.5. For GUUCCGUUGGCGGAAUGGUACCGCGUCUCCCUCCUAAGGAGAAGAUUGCAGGUUCGAGUCCCGAACGGUACG, the yeast fitness was no more than 0.5. Variant GUUCCGUUGGCGGAAUGGUAACGCGUCUCCCUCCUAAGGAGAAGUCUGCGGGUUCGAGUCCCGUACGGAACG has a yeast fitness of 0.964. With GUUCCGUUGGCGGAAUGGUAACGCGUCUCCAUCCUAAGGAGAAGACUGCGGGUUCGAGUCCCGUAUGGAACG the yeast fitness was 0.814. In the case of GUUCCGUUGGCGGAAUGGUAACGCGUAUCCCUCCUAAGGAGAAGACUGCGGCUUAGAGUCCGGUACGGAACG, the yeast fitness is reported as 0.601. GUUCCGUUGGCGGAAUGGUAACGCGUCUCCUUCCAAAGGAGAAGACUGCGGGUUCGCGUCCCGUACGGAACG showed a yeast fitness of 0.61. In the case of GUUCCGUUGGCGCAAUGGUAACGCGUCUCCCUCCUAAGGAGAAGACUGCGGGUUCGAGGCCCGUACGCAACG, the yeast fitness is reported as no more than 0.5. In the case of GUUCCGUUGGCGGAAUGGUAAUGCGUCUCCAUCCUAAGGAGAAGACUGCGGGUUCGAGUCCCGUACGGAUCG, the yeast fitness is reported as no more than 0.5. GUUCCGUUGGCGGAAUGGUUACGCGUCUCCCUCCUAAGGAGAAGACUGCGGGUUCGAGUCCCGUACGGAACG gave a yeast fitness of 1.03. With GUUCCGUUGGCGGCAUGGUAACGCGUCUCCCUCCUAAGGAGUAGACUGCGAGUACAAGUCCCGUACGGAACG the yeast fitness was no more than 0.5. Variant GUUCCGUUGGCGGAAUGGUAACGCGUCUCCCUCCUACGGAGAAGACUGCGGGUUCGAGUCCCGUACGGAGCG has a yeast fitness of 0.539. GUUCCGUUGGCGGAAUGGUUAUGAGUCUCCCUCCUAAGGAGAAGGCUGCGGGUUUGAGUCCCGUACGGAACG gave a yeast fitness of no more than 0.5. Work on GUUCCGUUGGCGGAAUGGUUACGCGUCUCCCUCCUAAGGAGAAGACUGCGGGUUCGAGACCCGUAUGGAACG yielded a yeast fitness of no more than 0.5. For GUUCCGUUGGCGGAAUGGUAACGCGUCUCCCUCCUAAGGAGAAGACUGCGGGUUCGUGUCCCGUACGGAACG, the yeast fitness was 0.6.
